Source: ChEMBL document CHEMBL1828575, “Design, synthesis and antiproliferative activities of biarylolefins based on polyhydroxylated and carbohydrate scaffolds” (Eur J Med Chem, 2011)

Assays:
Format in all cases: functional
UACC-257 [1] = experiment: Cytotoxicity against human UACC257 cells assessed as cellular growth at 10 uM after 48 hrs by SRB assay
Method in brief: (§1)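 NCI-60 panel lines grown in RPMI 1640 with 5% FBS and 2 mM L-glutamine. Plated at 5000–40,000 cells/well and preincubated 24 h at 37 °C, 5% CO₂, with time-zero plates fixed in TCA. Compounds, dissolved in DMSO and diluted in medium, were applied for 48 h. Cells were TCA-fixed (10% final for adherent, 16% for suspension) and stained with 0.4% SRB in 1% acetic acid. Dye was solubilised in 10 mM Tris base and read at 515 nm; growth was expressed as a percentage of untreated control.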

BT-549 = experiment: Antitumor activity against human BT549 cells after 48 hrs by SRB assay; settings: BT-549, 48 h
Method in brief: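 NCI60 screen: cells grown in RPMI 1640 with 5% FBS and 2 mM L-glutamine, plated at 5000–40,000 cells/well by doubling time, preincubated 24 h at 37 °C with 5% CO2. Compounds were diluted from DMSO stocks and given for 48 h, at five concentrations for dose response. A time-zero plate was TCA-fixed. Cells were TCA-fixed, stained with 0.4% SRB and read at 515 nm, with growth expressed relative to untreated controls.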

RPMI-8226 = experiment: Antitumor activity against human RPMI8226 cells after 48 hrs by SRB assay; settings: RPMI-8226, 48 h
Method in brief: (§2)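 NCI60 panel in RPMI 1640 with 5% FBS and 2 mM L-glutamine. Cells were plated at 5000–40,000/well by doubling time, held 24 h, then time-zero plates were TCA-fixed. Five concentrations (10-fold or half-log dilutions of DMSO stocks) were applied for 48 h at 37 °C, 5% CO2. Cells were fixed with cold TCA (10% final adherent, 16% suspension) and stained with 0.4% SRB. Bound dye was dissolved in 10 mM Tris and read at 515 nm. GI50, TGI and LC50 were calculated per line.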

786-0 = experiment: Antitumor activity against human 786-0 cells after 48 hrs by SRB assay; settings: 786-0, 48 h; method in brief: as §2
OVCAR-5 = experiment: Antitumor activity against human OVCAR5 cells after 48 hrs by SRB assay; settings: OVCAR-5, 48 h; method in brief: as §2
OVCAR-4 = experiment: Cytotoxicity against human OVCAR4 cells assessed as cellular growth at 10 uM after 48 hrs by SRB assay; method in brief: as §1
ACHN [2] = experiment: Cytotoxicity against human ACHN cells assessed as cellular growth at 10 uM after 48 hrs by SRB assay
Method in brief: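 NCI60 single-dose screen of cells in RPMI 1640 with 5% FBS and 2 mM L-glutamine, preincubated 24 h at 37 °C, 5% CO₂. Cells were then exposed 48 h to compound added from DMSO stock. TCA-fixed, stained with 0.4% SRB in 1% acetic acid, dye solubilised in 10 mM Tris base and read at 515 nm. Growth is given as percent of untreated control.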

RXF 393 = experiment: Antitumor activity against human RXF393 cells after 48 hrs by SRB assay; settings: RXF 393, 48 h; method in brief: as §2
U-251 = experiment: Cytotoxicity against human U251 cells assessed as cellular growth at 10 uM after 48 hrs by SRB assay; method in brief: as §1
SNB-19 = experiment: Cytotoxicity against human SNB19 cells assessed as cellular growth at 10 uM after 48 hrs by SRB assay; method in brief: as §1
HT-29 = experiment: Antiproliferative activity against human HT-29 cells after 48 hrs by SRB assay; settings: HT-29, 48 h; method in brief: as §2
CCRF-CEM = experiment: Antitumor activity against human CCRF-CEM cells after 48 hrs by SRB assay; method in brief: as §2
SF-295 = experiment: Antitumor activity against human SF295 cells after 48 hrs by SRB assay; settings: SF-295, 48 h; method in brief: as §2
A549 = experiment: Antitumor activity against human A549 cells after 48 hrs by SRB assay; settings: A549, 48 h; method in brief: as §2
NCI-H460 = experiment: Antitumor activity against human NCI-H460 cells after 48 hrs by SRB assay; settings: NCI-H460, 48 h; method in brief: as §2
UACC-257 [3] = experiment: Antitumor activity against human UACC257 cells after 48 hrs by SRB assay; settings: UACC-257, 48 h
Method in brief: (§3)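 NCI60 panel cells grown in RPMI 1640 with 5% FBS and 2 mM L-glutamine, plated at 5000–40,000 cells/well and preincubated 24 h at 37 °C, 5% CO₂. Compound was added from DMSO at five concentrations, 10-fold or 1/2 log dilutions, then incubated 48 h.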

SK-MEL-2 = experiment: Antitumor activity against human SK-MEL-2 cells after 48 hrs by SRB assay; settings: SK-MEL-2, 48 h; method in brief: as §3
ACHN [4] = experiment: Antitumor activity against human ACHN cells after 48 hrs by SRB assay; method in brief: as §2
PC-3 = experiment: Antitumor activity against human PC3 cells after 48 hrs by SRB assay; settings: PC-3, 48 h; method in brief: as §2
[5] = read-out: LC50 (the source's name)
[6] = read-out: pLC50 (the source's name) (converted)

Question: COc1ccc(/C(=C2/O[C@@H]([C@H]3COC(C)(C)O3)[C@H]3OC(C)(C)O[C@@H]23)c2cc(OC)c(OC)c(OC)c2)cc1O was tested. Which Activity (UACC-257 [1]) did it give?
Answer: 107.04%

Question: What about the GI50 (BT-549; read-out: GI50) of the same compound?
Answer: 5.39 µM

Question: And the CC50 (BT-549; [5])?
Answer: > 100 µM

Question: What about the TGI (BT-549; read-out: TGI) of the same compound?
Answer: > 100 µM

Question: And the GI50 (BT-549; read-out: pGI50 (converted))?
Answer: 5.37 µM

Question: What about the CC50 (BT-549; [6]) of the same compound?
Answer: > 100 µM

Question: What about the TGI (BT-549; read-out: pTGI (converted)) of the same compound?
Answer: > 100 µM

Question: And the LC50 (concentration killing 50% of starting cells) (RPMI-8226)?
Answer: > 100 µM

Question: What about the GI50 (RPMI-8226; read-out: GI50) of the same compound?
Answer: 4.63 µM

Question: What about the TGI (RPMI-8226; read-out: TGI) of the same compound?
Answer: > 100 µM

Question: What about the GI50 (RPMI-8226; read-out: pGI50 (converted)) of the same compound?
Answer: 4.68 µM

Question: And the CC50 (RPMI-8226; [6])?
Answer: > 100 µM

Question: What about the TGI (RPMI-8226; read-out: pTGI (converted)) of the same compound?
Answer: > 100 µM

Question: What about the GI50 (786-0) of the same compound?
Answer: 21.2 µM

Question: And the LC50 (786-0)?
Answer: > 100 µM

Question: What about the TGI (786-0) of the same compound?
Answer: 60.6 µM

Question: What about the GI50 (OVCAR-5; read-out: GI50) of the same compound?
Answer: > 1 µM

Question: What about the CC50 (OVCAR-5; [5]) of the same compound?
Answer: > 100 µM

Question: What about the TGI (OVCAR-5; read-out: TGI) of the same compound?
Answer: > 100 µM

Question: What about the GI50 (OVCAR-5; read-out: pGI50 (converted)) of the same compound?
Answer: 100 µM

Question: What about the CC50 (OVCAR-5; [6]) of the same compound?
Answer: > 100 µM

Question: What about the TGI (OVCAR-5; read-out: pTGI (converted)) of the same compound?
Answer: > 100 µM

Question: And the Activity (OVCAR-4)?
Answer: 99.15%

Question: And the Activity (ACHN [2])?
Answer: 44.73%

Question: What about the GI50 (RXF 393) of the same compound?
Answer: 2.12 µM

Question: And the TGI (RXF 393)?
Answer: 5.89 µM

Question: And the CC50 (RXF 393; [5])?
Answer: 29.8 µM

Question: What about the Activity (U-251) of the same compound?
Answer: 46.2%

Question: What about the Activity (SNB-19) of the same compound?
Answer: 47.41%

Question: What about the LC50 (50% net cell kill) (HT-29) of the same compound?
Answer: > 100 µM

Question: What about the GI50 (HT-29; read-out: GI50) of the same compound?
Answer: 3.99 µM

Question: And the TGI (HT-29; read-out: TGI)?
Answer: > 100 µM

Question: And the GI50 (HT-29; read-out: pGI50 (converted))?
Answer: 3.98 µM

Question: And the CC50 (HT-29; [6])?
Answer: > 100 µM

Question: What about the TGI (HT-29; read-out: pTGI (converted)) of the same compound?
Answer: > 100 µM

Question: And the GI50 (CCRF-CEM; read-out: GI50)?
Answer: 3.75 µM

Question: What about the CC50 (CCRF-CEM; [5]) of the same compound?
Answer: > 100 µM

Question: And the TGI (CCRF-CEM; read-out: TGI)?
Answer: > 100 µM

Question: And the GI50 (CCRF-CEM; read-out: pGI50 (converted))?
Answer: 3.72 µM

Question: And the CC50 (CCRF-CEM; [6])?
Answer: > 100 µM

Question: And the TGI (CCRF-CEM; read-out: pTGI)?
Answer: > 100 µM

Question: What about the GI50 (SF-295; read-out: GI50) of the same compound?
Answer: 7 µM

Question: And the CC50 (SF-295; [5])?
Answer: > 100 µM

Question: And the TGI (SF-295; read-out: TGI)?
Answer: 37.3 µM

Question: And the GI50 (SF-295; read-out: pGI50 (converted))?
Answer: 6.92 µM

Question: And the CC50 (SF-295; [6])?
Answer: > 100 µM

Question: What about the TGI (SF-295; read-out: pTGI (converted)) of the same compound?
Answer: 23.4 µM

Question: And the GI50 (A549; read-out: GI50)?
Answer: 2.32 µM

Question: And the CC50 (A549; [5])?
Answer: > 100 µM

Question: What about the TGI (A549; read-out: TGI) of the same compound?
Answer: > 100 µM

Question: And the GI50 (A549; read-out: pGI50 (converted))?
Answer: 23.4 µM

Question: What about the CC50 (A549; [6]) of the same compound?
Answer: > 100 µM

Question: What about the TGI (A549; read-out: pTGI (converted)) of the same compound?
Answer: > 100 µM

Question: And the GI50 (NCI-H460; read-out: GI50)?
Answer: 4.31 µM

Question: And the CC50 (NCI-H460; [5])?
Answer: > 100 µM

Question: What about the TGI (NCI-H460; read-out: TGI) of the same compound?
Answer: > 100 µM

Question: What about the GI50 (NCI-H460; read-out: pGI50 (converted)) of the same compound?
Answer: 4.27 µM

Question: And the CC50 (NCI-H460; [6])?
Answer: > 100 µM

Question: What about the TGI (NCI-H460; read-out: pTGI) of the same compound?
Answer: > 100 µM

Question: And the GI50 (UACC-257 [3]; read-out: GI50)?
Answer: > 1 µM

Question: What about the CC50 (UACC-257 [3]; [5]) of the same compound?
Answer: > 100 µM

Question: And the TGI (UACC-257 [3]; read-out: TGI)?
Answer: > 100 µM

Question: What about the GI50 (UACC-257 [3]; read-out: pGI50 (converted)) of the same compound?
Answer: 100 µM

Question: What about the CC50 (UACC-257 [3]; [6]) of the same compound?
Answer: > 100 µM

Question: And the TGI (UACC-257 [3]; read-out: pTGI (converted))?
Answer: > 100 µM

Question: What about the GI50 (SK-MEL-2) of the same compound?
Answer: 57.9 µM

Question: What about the TGI (SK-MEL-2) of the same compound?
Answer: > 100 µM

Question: What about the CC50 (SK-MEL-2; [5]) of the same compound?
Answer: > 100 µM

Question: And the GI50 (ACHN [4]; read-out: GI50)?
Answer: 9.31 µM

Question: And the CC50 (ACHN [4]; [5])?
Answer: > 100 µM

Question: And the TGI (ACHN [4]; read-out: TGI)?
Answer: > 100 µM

Question: And the GI50 (ACHN [4]; read-out: pGI50 (converted))?
Answer: 9.33 µM

Question: What about the CC50 (ACHN [4]; [6]) of the same compound?
Answer: > 100 µM

Question: What about the TGI (ACHN [4]; read-out: pTGI) of the same compound?
Answer: > 100 µM

Question: What about the GI50 (PC-3; read-out: GI50) of the same compound?
Answer: 5.11 µM

Question: What about the CC50 (PC-3; [5]) of the same compound?
Answer: > 100 µM

Question: What about the TGI (PC-3; read-out: TGI) of the same compound?
Answer: > 100 µM

Question: What about the GI50 (PC-3; read-out: pGI50 (converted)) of the same compound?
Answer: 5.13 µM

Question: What about the CC50 (PC-3; [6]) of the same compound?
Answer: > 100 µM

Question: And the TGI (PC-3; read-out: pTGI)?
Answer: > 100 µM
